Assay results taken from ChEMBL document CHEMBL4680175, “Sulfonamide-based ring-fused analogues for CAN508 as novel carbonic anhydrase inhibitors endowed with antitumor activity: Design, synthesis, and in vitro biological evaluation” (Eur J Med Chem, 2020).

Legend:
NCI-H226 = assay: Antitumor activity against human NCI-H226 assessed as cell growth inhibition at 10 uM incubated for 48 hrs by sulforhodamine B assay; format: functional; conditions: read-out: GI
Outline: (§1)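 NCI Drug Evaluation Branch protocol: primary single-dose screen at 10 μM across a 57-line human cancer panel. Drug exposure is 48 h. Cell growth and viability are read by sulforhodamine B assay. Data are given as a mean graph of percent growth of treated cells and reported as percentage growth inhibition (GI%).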

MOLT-4 = assay: Antitumor activity against human MOLT4 cells assessed as cell growth inhibition at 10 uM incubated for 48 hrs by sulforhodamine B assay; format: functional; conditions: read-out: GI; outline: as §1
[1] = molecular target: Cyclin-dependent kinase 2/cyclin E1 (Homo sapiens, UniProt P24941); assay: Inhibition of CDK2/cyclin E (unknown origin) expressed in baculovirus infected Sf21 insect cells using histone H1 as substrate in presence of [gamma33P]ATP
MCF7 = assay: Antitumor activity against human MCF7 cells assessed as cell growth inhibition at 10 uM incubated for 48 hrs by sulforhodamine B assay; format: functional; conditions: read-out: GI; outline: as §1
NCI-H522 = assay: Antitumor activity against human NCI-H522 cells assessed as cell growth inhibition at 10 uM incubated for 48 hrs by sulforhodamine B assay; format: functional; conditions: read-out: GI; outline: as §1
U-251 = assay: Antitumor activity against human U251 cells assessed as cell growth inhibition at 10 uM incubated for 48 hrs by sulforhodamine B assay; format: functional; conditions: read-out: GI
Outline: (§2)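 NCI one-dose screen: 57-cell-line panel exposed at 10 μM for 48 h, Drug Evaluation Branch protocol. Growth and viability read by sulforhodamine B; data given as percent growth inhibition from the mean-graph of percent growth of treated cells.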

Hs-578T = assay: Antitumor activity against human HS 578T cells assessed as cell growth inhibition at 10 uM incubated for 48 hrs by sulforhodamine B assay; format: functional; conditions: read-out: GI; outline: as §1
IGROV-1 = assay: Antitumor activity against human IGROV1 cells assessed as cell growth inhibition at 10 uM incubated for 48 hrs by sulforhodamine B assay; format: functional; conditions: read-out: GI; outline: as §1
SF-539 = assay: Antitumor activity against human SF539 cells assessed as cell growth inhibition at 10 uM incubated for 48 hrs by sulforhodamine B assay; format: functional; conditions: read-out: GI; outline: as §1
SK-MEL-5 = assay: Antitumor activity against human SK-MEL-5 cells assessed as cell growth inhibition at 10 uM incubated for 48 hrs by sulforhodamine B assay; format: functional; conditions: read-out: GI; outline: as §1
Carbonic anhydrase 12 = Carbonic anhydrase 12 (Homo sapiens, UniProt O43570); assay: Inhibition of recombinant human carbonic anhydrase 12 preincubated with enzyme for 15 mins by phenol red dye based stopped flow CO2 hydrase assay
Chain of Carbonic anhydrase 12 (O43570 whole entry): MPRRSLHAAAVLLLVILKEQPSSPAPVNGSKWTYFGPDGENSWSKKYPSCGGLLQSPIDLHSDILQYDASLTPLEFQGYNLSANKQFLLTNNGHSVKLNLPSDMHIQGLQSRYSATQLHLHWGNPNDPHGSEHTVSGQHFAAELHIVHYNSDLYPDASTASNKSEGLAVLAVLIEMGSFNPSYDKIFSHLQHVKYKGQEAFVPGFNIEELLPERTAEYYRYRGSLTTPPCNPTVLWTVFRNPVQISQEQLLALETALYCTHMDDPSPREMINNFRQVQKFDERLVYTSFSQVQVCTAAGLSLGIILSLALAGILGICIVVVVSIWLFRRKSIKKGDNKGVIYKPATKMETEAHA

HCT-116 = assay: Antitumor activity against human HCT116 cells assessed as cell growth inhibition at 10 uM incubated for 48 hrs by sulforhodamine B assay; format: functional; conditions: read-out: GI; outline: as §1
Malme-3M = assay: Antitumor activity against human MALME-3M cells assessed as cell growth inhibition at 10 uM incubated for 48 hrs by sulforhodamine B assay; format: functional; conditions: read-out: GI; outline: as §1
UO-31 = assay: Antitumor activity against human UO-31 cells assessed as cell growth inhibition at 10 uM incubated for 48 hrs by sulforhodamine B assay; format: functional; conditions: read-out: GI; outline: as §2
CDK9/cyclin T1 = CDK9/cyclin T1 (Homo sapiens, UniProt P50750); assay: Inhibition of human full-length N-terminal GST/His6-tagged CDK9 (1 to 372 residues)/His6-tagged Cyclin-T1 (1 to 726 residues) expressed in sf9 cells using (YSPTSPS)2KK peptide as substrate in presence of [gamma33P]ATP
Chain of CDK9/cyclin T1 (O60563 whole entry, the tested form may be a part): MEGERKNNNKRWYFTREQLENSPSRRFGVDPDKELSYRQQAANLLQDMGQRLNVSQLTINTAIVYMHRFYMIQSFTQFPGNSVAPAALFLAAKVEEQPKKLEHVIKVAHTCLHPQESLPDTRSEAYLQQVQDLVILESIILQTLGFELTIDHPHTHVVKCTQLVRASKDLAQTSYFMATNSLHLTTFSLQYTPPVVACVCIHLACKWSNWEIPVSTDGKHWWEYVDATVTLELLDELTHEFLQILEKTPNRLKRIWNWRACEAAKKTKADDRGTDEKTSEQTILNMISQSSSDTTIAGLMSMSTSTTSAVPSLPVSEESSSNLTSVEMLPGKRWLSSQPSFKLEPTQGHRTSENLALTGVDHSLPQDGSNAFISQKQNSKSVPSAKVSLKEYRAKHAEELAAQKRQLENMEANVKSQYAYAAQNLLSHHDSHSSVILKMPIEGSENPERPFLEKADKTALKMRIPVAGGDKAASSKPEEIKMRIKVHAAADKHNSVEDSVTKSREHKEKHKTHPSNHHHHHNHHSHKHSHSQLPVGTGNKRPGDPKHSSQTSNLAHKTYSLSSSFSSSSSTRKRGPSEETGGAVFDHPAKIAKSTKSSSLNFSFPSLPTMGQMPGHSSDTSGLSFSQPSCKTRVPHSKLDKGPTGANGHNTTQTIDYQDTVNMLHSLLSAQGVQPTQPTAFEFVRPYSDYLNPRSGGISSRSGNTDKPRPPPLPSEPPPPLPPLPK
Chain of CDK9/cyclin T1 (P50750 whole entry, the tested form may be a part): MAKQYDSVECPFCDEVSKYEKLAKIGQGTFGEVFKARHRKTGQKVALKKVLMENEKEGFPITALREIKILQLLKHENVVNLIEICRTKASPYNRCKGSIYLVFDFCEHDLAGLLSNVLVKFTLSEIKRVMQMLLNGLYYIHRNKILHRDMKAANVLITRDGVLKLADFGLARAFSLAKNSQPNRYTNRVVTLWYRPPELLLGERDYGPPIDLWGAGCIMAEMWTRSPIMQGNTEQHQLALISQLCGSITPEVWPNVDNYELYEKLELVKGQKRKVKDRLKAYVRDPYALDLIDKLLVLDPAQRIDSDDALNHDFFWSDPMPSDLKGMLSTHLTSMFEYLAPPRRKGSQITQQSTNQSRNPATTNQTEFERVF

Carbonic anhydrase 1 = Carbonic anhydrase 1 (Homo sapiens, UniProt P00915); assay: Inhibition of recombinant human carbonic anhydrase 1 preincubated with enzyme for 15 mins by phenol red dye based stopped flow CO2 hydrase assay
Chain of Carbonic anhydrase 1 (P00915 whole entry): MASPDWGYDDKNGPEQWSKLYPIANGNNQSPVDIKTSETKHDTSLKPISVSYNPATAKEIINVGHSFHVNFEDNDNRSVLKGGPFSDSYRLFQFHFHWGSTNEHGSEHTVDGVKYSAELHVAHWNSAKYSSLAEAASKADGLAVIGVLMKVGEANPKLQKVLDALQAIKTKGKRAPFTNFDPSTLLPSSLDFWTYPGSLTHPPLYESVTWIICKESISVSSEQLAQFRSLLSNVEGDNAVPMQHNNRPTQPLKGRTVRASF

MDA-MB-231 = assay: Antitumor activity against human MDA-MB-231/ATCC cells assessed as cell growth inhibition at 10 uM incubated for 48 hrs by sulforhodamine B assay; format: functional; conditions: read-out: GI; outline: as §1
SN12C = assay: Antitumor activity against human SN12C cells assessed as cell growth inhibition at 10 uM incubated for 48 hrs by sulforhodamine B assay; format: functional; conditions: read-out: GI; outline: as §1
PC-3 = assay: Antitumor activity against human PC-3 cells assessed as cell growth inhibition at 10 uM incubated for 48 hrs by sulforhodamine B assay; format: functional; conditions: read-out: GI; outline: as §1
HOP-62 = assay: Antitumor activity against human HOP62 cells assessed as cell growth inhibition at 10 uM incubated for 48 hrs by sulforhodamine B assay; format: functional; conditions: read-out: GI; outline: as §1
Carbonic anhydrase 2 = Carbonic anhydrase 2 (Homo sapiens, UniProt P00918); assay: Inhibition of recombinant human carbonic anhydrase 2 preincubated with enzyme for 15 mins by phenol red dye based stopped flow CO2 hydrase assay
RXF 393 = assay: Antitumor activity against human RXF 393 cells assessed as cell growth inhibition at 10 uM incubated for 48 hrs by sulforhodamine B assay; format: functional; conditions: read-out: GI; outline: as §1
SK-MEL-2 = assay: Antitumor activity against human SK-MEL-2 cells assessed as cell growth inhibition at 10 uM incubated for 48 hrs by sulforhodamine B assay; format: functional; conditions: read-out: GI; outline: as §1
SNB-75 = assay: Antitumor activity against human SNB-75 cells assessed as cell growth inhibition at 10 uM incubated for 48 hrs by sulforhodamine B assay; format: functional; conditions: read-out: GI; outline: as §2
MDA-MB-468 = assay: Antitumor activity against human MDA-MB-468 cells assessed as cell growth inhibition at 10 uM incubated for 48 hrs by sulforhodamine B assay; format: functional; conditions: read-out: GI; outline: as §1
T47D = assay: Antitumor activity against human T-47D cells assessed as cell growth inhibition at 10 uM incubated for 48 hrs by sulforhodamine B assay; format: functional; conditions: read-out: GI; outline: as §2
HOP-92 = assay: Antitumor activity against human HOP92 cells assessed as cell growth inhibition at 10 uM incubated for 48 hrs by sulforhodamine B assay; format: functional; conditions: read-out: GI; outline: as §1
LOX IMVI = assay: Antitumor activity against human LOX IMVI cells assessed as cell growth inhibition at 10 uM incubated for 48 hrs by sulforhodamine B assay; format: functional; conditions: read-out: GI; outline: as §1
Carbonic anhydrase 9 = Carbonic anhydrase 9 (Homo sapiens, UniProt Q16790); assay: Inhibition of recombinant human carbonic anhydrase 9 preincubated with enzyme for 15 mins by phenol red dye based stopped flow CO2 hydrase assay
KM12 = assay: Antitumor activity against human KM12 cells assessed as cell growth inhibition at 10 uM incubated for 48 hrs by sulforhodamine B assay; format: functional; conditions: read-out: GI; outline: as §1
NCI-H322M = assay: Antitumor activity against human NCI-H322M cells assessed as cell growth inhibition at 10 uM incubated for 48 hrs by sulforhodamine B assay; format: functional; conditions: read-out: GI; outline: as §1
CCRF-CEM = assay: Antitumor activity against human CCRF-CEM cells assessed as cell growth inhibition at 10 uM incubated for 48 hrs by sulforhodamine B assay; format: functional; conditions: read-out: GI; outline: as §1

IC50 [1]: > 12500 nM
Ki (Carbonic anhydrase 12): 10.9 nM
IC50 (CDK9/cyclin T1): > 12500 nM
Ki (Carbonic anhydrase 1): 2440 nM
Ki (Carbonic anhydrase 2): 399 nM
Ki (Carbonic anhydrase 9): 8.8 nM
Structure (SMILES): N#Cc1c(-c2ccc(F)cc2)nc2c(/N=N/c3ccc(S(N)(=O)=O)cc3)c(N)nn2c1N
inhibition of growth at 10 µM (NCI-H226): 25%
inhibition of growth at 10 µM (MOLT-4): 62%
inhibition of growth at 10 µM (MCF7): 59%
inhibition of growth at 10 µM (NCI-H522): 32%
inhibition of growth at 10 µM (U-251): 28%
inhibition of growth at 10 µM (Hs-578T): 23%
inhibition of growth at 10 µM (IGROV-1): 36%
inhibition of growth at 10 µM (SF-539): 28%
inhibition of growth at 10 µM (SK-MEL-5): 31%
inhibition of growth at 10 µM (HCT-116): 24%
inhibition of growth at 10 µM (Malme-3M): 20%
inhibition of growth at 10 µM (UO-31): 38%
inhibition of growth at 10 µM (MDA-MB-231): 37%
inhibition of growth at 10 µM (SN12C): 24%
inhibition of growth at 10 µM (PC-3): 29%
inhibition of growth at 10 µM (HOP-62): 21%
inhibition of growth at 10 µM (RXF 393): 59%
inhibition of growth at 10 µM (SK-MEL-2): 25%
inhibition of growth at 10 µM (SNB-75): 33%
inhibition of growth at 10 µM (MDA-MB-468): 71%
inhibition of growth at 10 µM (T47D): 48%
inhibition of growth at 10 µM (HOP-92): 58%
inhibition of growth at 10 µM (LOX IMVI): 28%
inhibition of growth at 10 µM (KM12): 53%
inhibition of growth at 10 µM (NCI-H322M): 21%
inhibition of growth at 10 µM (CCRF-CEM): 51%
